Experimental data taken from ChEMBL document CHEMBL4513216, “Probing the Open Global Health Chemical Diversity Library for Multistage-Active Starting Points for Next-Generation Antimalarials” (ACS Infect Dis, 2020).

Test: Toxicity liver stage against HepG2, at 10uM
Type: cell-based
Set-up: test concentration 10 uM, cell line HepG2-A16-CD81EGFP
Details: human, HepG2-A16-CD81EGFP cells; read-out: INHIBITION
In short: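 Uninfected HepG2-A16-CD81EGFP cells, 3 × 10^3 per well, 1536-well, plated on prespotted compound at 10 μM final, parasite-free screening media added to match infected plates; puromycin 10 μM positive, DMSO 0.5% negative; run in parallel with 48 h PbLuc assay at 37 °C, 5% CO2; viability by CellTiter-Glo luminescence, normalized to controls.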

| Structure (SMILES) | cytotoxicity at 10 µM |
| --- | --- |
| CCN(CC)S(=O)(=O)c1ccc2c(c1)N(Cc1ccccn1)C(=O)CS2 | 3.51% |
| COCCN1CC(O)CN(C(=O)c2cccc(C(F)(F)F)c2)CC1=O (stereo not given) | -3.84% |
| COC1CN(C(=O)Nc2ccccc2)CCC(=O)N(C)c2ccccc21 (stereo not given) | -9.69% |
| O=C(Cc1ccsc1)NCCc1ccoc1 | 5.5% |
| O=C(CC1CC1)N1Cc2nccn2CC(COc2cccnc2)C1 (stereo not given) | 5.09% |
| Cc1oc(-c2nc(C#N)c(N(C)C)o2)cc1S(=O)(=O)N1CCCCCC1 | -13.9% |
| O=S(=O)(NCC1CCN(c2ccccn2)CC1)c1ccccc1F | -0.549% |
| COc1cccc(NC(=O)NCc2cnn(C)c2)c1 | -1.59% |
| CCn1c(NCc2ccc(OC)cc2)nc2c(C)nn(C)c2c1=O | 4.23% |
| CC(=O)N[C@H]1CCO[C@@H](c2cccc(NC(=O)Cc3ccccc3)c2)C1 | 8.3% |
| O=S(=O)(c1cn[nH]c1)N1CCCC(O)(CN2CCOCC2)CC1 (stereo not given) | 6.61% |
| Cc1ccnc(C2CCN(CCCOc3ccccc3F)C2)n1 (stereo not given) | 6.04% |
| Cn1ccnc1C(O)c1ccccc1N1CCN(CC2CCCC2)CC1 (stereo not given) | 0.135% |
| CCOC(=O)c1n[nH]cc1-c1cncn1CC(C)n1nc(C)cc1C (stereo not given) | 2.25% |
| NC(=O)CN1CCCC1c1cncc(Oc2ccc(Cl)cc2)n1 (stereo not given) | -10.4% |
| Cc1nc(C)c(C(=O)N2CCCC2c2nc(O)cc(C(C)C)n2)s1 (stereo not given) | -29.4% |
| O=C(C1CC1)N1CCc2nc(C3CCN(C(=O)C4CC4)C3)nc(O)c2C1 (stereo not given) | -20.9% |
| Cc1nc(O)cc(C2CCCN2CCO)n1 (stereo not given) | -14.5% |
| CCc1nc2ccccc2c(=O)n1CC1(O)CCN(CC(=O)OC)CC1 | -4.99% |
| CC(C)CNC(=O)c1cc(C2CC2)nc2onc(C3CCNCC3)c12 | 10.8% |
| Cc1ccc(S(=O)(=O)NC(=O)CCC(F)(F)F)cc1N(C)C | -3.79% |
| CCCS(=O)(=O)NC(=O)c1cc(C)n(-c2ccccc2)n1 | -7.21% |

| Structure (SMILES) | cytotoxicity at 10 µM |
| --- | --- |
| Cc1nnc(NCc2ccc(Cl)cc2)o1 | 3.79% |
| CCC(NC(=O)Cn1ccc(=O)n(C)c1=O)c1ccccc1OC (stereo not given) | 7.23% |
| O=C1NCCCCC1NC(=O)C1(c2cccc(C(F)(F)F)c2)CC1 (stereo not given) | -5.67% |
| COCC(C)NC(=O)CCSc1ccc(F)cc1 (stereo not given) | 1.28% |
| CSc1ccc(CNC2(c3ccc(F)cc3)CCOCC2)cc1 | -4.51% |
| N#Cc1cccc(Cl)c1NC1CCN(CC(N)=O)CC1 | -5.87% |
| CC(CNC(=O)N1CCC(CO)CC1)Cc1cccs1 (stereo not given) | -8.52% |
| Cn1nc2c(cc1=O)CN(CC(=O)Nc1nccs1)CC2 | 7.07% |
| Cc1cc(C)n(C2CCCN(C(=O)c3ccc(N(C)C)nn3)C2)n1 (stereo not given) | -9.31% |
| O=C(c1ccoc1)N1CCCCC1c1nc[nH]n1 (stereo not given) | -7.03% |
| CC(SCCS(C)(=O)=O)c1nc(Cc2ccccc2)no1 (stereo not given) | 2.25% |
| NCc1ccc(Oc2cccc(Cl)c2Cl)cc1 | 7.25% |
| O=C(O)c1ccnc(SCc2ccccc2)c1 | -9.98% |
| O=S(=O)(NC1CCCCC12OCCO2)c1cc(Cl)cc(Cl)c1 (stereo not given) | 11.5% |
| CCn1nc(C)cc1C(=O)N1CCOc2ccc(OC)cc21 | 14.3% |
| CC(=O)N1CCCN(C(=O)Cc2c(C)nc(C)[nH]c2=O)CC1 | -8.28% |
| COc1ccc(Br)cc1CC(=O)N1CCCC1 | -2.69% |
| CCS(=O)(=O)N1CCN(C(C)c2ccccc2OC)CC1 (stereo not given) | 4.55% |
| CC(Nc1ccc(CC(=O)N(C)C)cc1)C(=O)N(C)CCC#N (stereo not given) | 1.42% |
| CC(C)(NCC(=O)N1CCCC(C(N)=O)C1)c1ccc(Cl)cc1 (stereo not given) | 3.36% |
| CC(CNC(=O)c1ccccc1Oc1cccnc1)N(C)C (stereo not given) | -9.29% |
| O=C(NC1(c2cccc(F)c2)CCOCC1)c1cc[nH]n1 | -6.83% |

| Structure (SMILES) | cytotoxicity at 10 µM |
| --- | --- |
| COc1cc(C(=O)N(Cc2ccc(F)cc2)C2CC2)cc2c1OCCO2 | -1.33% |
| CC(NC(=O)NCC1(O)CCC1)c1ccc(OCC2CC2)c(F)c1 (stereo not given) | -4.69% |
| CS(=O)(=O)NCCCNC(=O)c1cccc(-n2cccc2)c1 | -9.86% |
| Cn1nccc1-c1cnc2n1CCNC21CCN(C(=O)C2(C)CC2)CC1 | -111% |
| Cc1cc(C(=O)N2CCn3cc(CN4CCCC4)nc3C2)no1 | -79.3% |
| N#Cc1cccc(N2CC3(CCN(C(=O)C4CC=CC4)C3)CC2=O)c1 (stereo not given) | 1.77% |
| COc1ccc(CN2CCn3c(CNS(C)(=O)=O)nnc3C2)cc1 | 4.19% |
| N[C@H]1CN(C(=O)Cc2ccc(Cl)c(Cl)c2)C[C@@H]1C1CC1 | -14.4% |
| Cc1cc(C)nc(NCc2cc3n(n2)CCCN(C(=O)C2CCC2)C3)n1 | -120% |
| COCCN1CCN(c2nc(C3CCCC3)nc3c2cnn3C)CC1 | -1.91% |
| Cc1ccnc(NCCNC(=O)Cc2c(C)[nH]c3c(C)ccc(C)c23)c1 | -1.89% |
| O=c1c(C(F)(F)F)cccn1Cc1nnc(-c2cccnc2)o1 | -2.93% |
| CCC[C@@H]1CN(Cc2c[nH]nc2-c2ccc(OC)cc2)C[C@H]1NC(C)=O | -0.566% |
| CCCc1cnc(C)nc1N1CCC2(CCCO2)CC1 | -13.4% |
| NC(=O)c1noc(Cn2ccc3ccccc3c2=O)n1 | 1.39% |
| Cc1nc(NCCSc2ccccn2)c2c(C)noc2n1 | 18.8% |
| Cc1ccc(F)cc1-c1ccc(N)nc1 | -143% |
| CC(C)c1nc(C(=O)N2C[C@H](C(C)C)[C@@H](N)C2)cs1 | -3.73% |
| Cc1cccc(OCC2CCCN(C(=O)Cn3ccccc3=O)C2)c1 (stereo not given) | -0.503% |
| CCn1c(CN2CCCC2)nnc1C1CCN(S(=O)(=O)CC)CC1 | -4.92% |
| COc1nc2c(cc1C(=O)N1C[C@@H](N)C[C@H]1C(=O)NC(C)C)CCC2 | 3.52% |
| O=C(Cc1ccccc1C(F)(F)F)N1CCC2(CC1)OCCCC2O (stereo not given) | -2.62% |

| Structure (SMILES) | cytotoxicity at 10 µM |
| --- | --- |
| CNC(=O)CC1CCN(Cc2nc(-c3cccc(Cl)c3)oc2C)CC1 | -9.75% |
| CNc1nc2c(c(C(=O)N3CCCC3)n1)CN(Cc1nccn1C)CC2 | -8.74% |
| O=C(c1cccc(=O)[nH]1)N(Cc1ccsc1)CC1CCCO1 (stereo not given) | -11.5% |
| CCCC(=O)N(C)C(c1cccc(F)c1)c1ccccn1 (stereo not given) | -2.51% |
| CC(C)Oc1ccc(CNC(=O)CN(C)S(C)(=O)=O)cc1F | -3.1% |
| CC(Cn1ccnc1)NC(=O)N1CCN(Cc2ccncc2)CC1 (stereo not given) | -4.1% |
| Cn1ncc2c(=O)[nH]c(CN3CCc4sccc4C3)nc21 | -19% |
| COC(=O)c1cccc(S(=O)(=O)NCc2cccnc2N(C)C)c1 | 5.68% |
| Cc1cnn(CC2CCCCN2CCCS(=O)(=O)N(C)C)c1 (stereo not given) | -5.1% |
| Cc1cnc(CN(C)C2CCN(Cc3nc4ccccc4o3)C2)o1 (stereo not given) | -19.4% |
| Cc1cnn(CC2CN(CC(=O)N(C)Cc3ccccc3)CCO2)c1 (stereo not given) | -4.35% |
| Cc1cnc(CN(C)C2CCN(Cc3nccn3C)C2)o1 (stereo not given) | -7.03% |
| Cc1nc(C(=O)N2CCCC2c2cnn(C)c2)ccc1C#N (stereo not given) | -13.4% |
| Cc1ccc(-c2nc(CN(Cc3cccs3)CC3CCCO3)no2)cc1 (stereo not given) | 0.561% |
| CCC(O)CN1CCN(C(=O)c2ccn(C)c(=O)c2)CC1 (stereo not given) | -10% |
| CC(=O)Nc1nc(C(=O)NCc2ccc(N3CCCC3)nc2)cs1 | -2.6% |
| Cc1nc2c(c(C)c1CC(=O)NCc1ccco1)c(=O)[nH]n2C | -42.5% |
| CCc1nc(C2CCCN(C(=O)NC(C)C)C2)no1 (stereo not given) | -14% |
| O=C(c1cccn1Cc1cccs1)N1CCN(C2CC2)CC1 | -10.4% |
| CC(C(=O)N1CCCN(Cc2ccc(C#N)cc2)CC1)n1ccnc1 (stereo not given) | -10.9% |
| c1coc(-c2nnc(CN3CCOC(Cn4cccn4)C3)o2)c1 (stereo not given) | -11% |
| CN1CCOC(CNCc2cccc(OCc3ccccn3)c2)C1 (stereo not given) | -16.5% |

| Structure (SMILES) | cytotoxicity at 10 µM |
| --- | --- |
| O=C(NCCN1CCCCCC1=O)c1n[nH]c(=O)c2ccccc12 | -4.38% |
| O=C1OCCN1CCc1nc(-c2cc3c4c(c2)CC(=O)N4CCC3)cs1 | -7.1% |
| OC(CN1CCOCC1)CN1CCc2c(ncn2C2CC2)C1 (stereo not given) | 2.45% |
| CS(=O)(=O)N1CCN(CC(O)COc2ccc(F)cc2)CC1 (stereo not given) | 6.11% |
| COc1ccc(C(CNC(=O)Nc2cn[nH]c2)N2CCOCC2)cc1 (stereo not given) | 1.3% |
| CC(CNCc1ccc(Br)cc1)Oc1ccccn1 (stereo not given) | 5.36% |
| CC1(C)CC(N(Cc2ccccc2)Cc2c[nH]cn2)CC(C)(C)N1 | 5.28% |
| c1csc(CNCC2COCc3c(-c4ccoc4)nnn3C2)n1 (stereo not given) | -107% |
| O=C(NCc1ccco1)[C@H]1C[C@@H]2CCN(c3nncs3)C[C@H]2O1 | 1.84% |
| CCC1=N[C@@]2(CC[C@@H]3CN(Cc4ccccc4F)C[C@@H]32)C(=O)N1CC | -12.4% |
| CN(C)CCOCC1CN(CC2CCOCC2)Cc2nnn(C)c21 (stereo not given) | 3.01% |
| CN1CCO[C@@H]2CN(S(=O)(=O)c3cccnc3)C[C@@H]2C1 | 6.17% |
| O=C(N1CCCO1)[C@@]12CCO[C@@H]1CCN(C1CCCCC1)C2 | -5.23% |
| COCCn1cc2c(n1)C(CNCc1ccc(F)cc1)OCC2 (stereo not given) | -9.47% |
| COc1c(CNCc2ccc(C(=O)NC3CC3)cc2)c(C)nn1C | 3.18% |
| CN(C)CC1CN(C(=O)NCc2ccccc2)Cc2nccn2C1 (stereo not given) | -3.91% |
| Cc1nc(CN2C[C@@H]3CN(C(=O)c4ccnnc4)C[C@@H]3C2=O)cs1 | -7.41% |
| Cc1ccccc1CC(C)NCc1c(C)nn(C)c1N1CCOCC1 (stereo not given) | -13.1% |
| CN(C)C(=O)[C@@H]1C[C@@H]2CCN(Cc3ccc4c(c3)OCO4)C[C@@H]2O1 | 2.26% |
| Cc1nc(CO[C@H]2CN(C(=O)c3ccc[nH]3)[C@@H]3COC[C@H]23)cs1 | -110% |
| Cc1noc(C)c1CN1C[C@@H]2COC[C@H](C(=O)N3CCOCC3)[C@@H]2C1 | -70% |
| O=C(NCC1CC1)[C@H]1C[C@H]2CN(C(=O)NCc3ccccc3)C[C@@H]1O2 | 4.97% |
